# Active and inactive are the calls of the source. The calls are words filed in the database; no cut-off is given here.
# Assays:
# [1] = Antioxidant activity assessed as inhibition of microsomal lipid peroxidation at 200 ug/mL by spectrophotometric analysis relative to control; assay type: functional
# Rattus norvegicus [2] = test: Antihyperlipidemic activity in Charles-Foster rat assessed as reversal of triton-induced increase in plasma total cholesterol level at 50 mg/kg, po after 18 hrs relative to triton-treated control; assay type: functional
# How it was run: (§1)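 Dose-response in triton WR-1339 (400 mg/kg i.p.) hyperlipidemic male Charles Foster rats given oral agent at 50, 100 or 150 mg/kg in gum acacia suspension for 18 h, 6 rats/group. Plasma TC, PL and TG were measured enzymatically. Pooled data as mean ± SD; triton versus triton-plus-agent groups compared by t-test.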
# Rattus norvegicus [3] = test: Antihyperlipidemic activity in Charles-Foster rat assessed as reversal of triton-induced increase in plasma total cholesterol level at 100 mg/kg, po after 18 hrs relative to control; assay type: functional
# How it was run: (§2)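 Male adult Charles Foster rats (200-225 g), 6 per group; triton WR-1339 400 mg/kg i.p. plus oral test agent in 0.2% gum acacia suspension, given together, diet withdrawn. After 18 h, retro-orbital EDTA blood was centrifuged 2500 g, 4 °C, 10 min; plasma was diluted 1:3 in saline and TC, PL and TG were assayed enzymatically (mg/dl). Mean ± SD; Student's t-test.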
# Rattus norvegicus [4] = test: Antihyperlipidemic activity in Charles-Foster rat assessed as reversal of triton-induced increase in plasma phospholipid level at 50 mg/kg, po after 18 hrs relative to triton-treated control; assay type: functional; how it was run: as §1
# Rattus norvegicus [5] = test: Antihyperlipidemic activity in po dosed Charles-Foster rat assessed as reversal of triton-induced increase in plasma triglyceride level after 18 hrs; assay type: functional, organism-based; how it was run: as §2
# Rattus norvegicus [6] = test: Antihyperlipidemic activity in Charles-Foster rat assessed as reversal of triton-induced decrease in HDL level at 100 mg/kg, po after 18 hrs; assay type: functional, organism-based; set-up: dose 100 mg/kg
# How it was run: (§3)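 Triton WR-1339 (400 mg/kg i.p.) hyperlipidemic male Charles Foster rats dosed 100 mg/kg p.o. for 18 h, 6/group. Serum was fractionated into VLDL, LDL and HDL by polyanionic precipitation and lipoprotein cholesterol measured. Mean ± SD; Student's t-test against triton group.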
# Rattus norvegicus [7] = test: Antihyperlipidemic activity in Charles-Foster rat assessed as reversal of triton-induced increase in plasma phospholipid level at 100 mg/kg, po after 18 hrs relative to triton-treated control; assay type: functional; how it was run: as §2
# Rattus norvegicus [8] = test: Antihyperlipidemic activity in Charles-Foster rat assessed as reversal of triton-induced increase in plasma triglyceride level at 100 mg/kg, po after 18 hrs relative to triton-treated control; assay type: functional; how it was run: as §2
# Rattus norvegicus [9] = test: Antihyperlipidemic activity in Charles-Foster rat assessed as post heparin lipolytic activity at 100 mg/kg, po after 18 hrs by spectrophotometric analysis relative to control; assay type: functional
# How it was run: (§4)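 Male adult Charles Foster rats (200-225 g), 6 per group. Triton WR-1339 400 mg/kg i.p.; test agent 100 mg/kg p.o. as gum acacia (0.2% w/v) suspension in water, given simultaneously, diet withdrawn; vehicle to control and triton groups. At 18 h under thiopentone (50 mg/kg), retro-orbital blood collected into EDTA and plasma separated. Post-heparin lipolytic activity read spectrophotometrically as nmol free fatty acid/h/ml plasma; mean ± SD; Student's t-test.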
# [10] = Antioxidant activity assessed as inhibition of superoxide anion generation at 200 ug/mL after 30 mins by NBT reduction assay relative to control; assay type: functional
# How it was run: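 Superoxide was generated by xanthine, xanthine oxidase (0.04 U) and nitroblue tetrazolium in 100 mM phosphate buffer pH 8.2, with or without agent at 200 µg/ml, for 30 min at 37 °C. Stopped with glacial acetic acid; formazan read at 560 nm, and % inhibition derived using ε 7.2 × 10³ M⁻¹cm⁻¹.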
# Rattus norvegicus [11] = test: Antihyperlipidemic activity in po dosed Charles-Foster rat assessed as reversal of triton-induced increase in plasma phospholipid level after 18 hrs; assay type: functional, organism-based; how it was run: as §2
# Rattus norvegicus [12] = test: Antihyperlipidemic activity in Charles-Foster rat assessed as reversal of triton-induced increase in plasma phospholipid level at 100 mg/kg, po after 18 hrs relative to control; assay type: functional; how it was run: as §2
# Rattus norvegicus [13] = test: Antihyperlipidemic activity in Charles-Foster rat assessed as reversal of triton-induced increase in LDL level at 100 mg/kg, po after 18 hrs; assay type: functional, organism-based; set-up: dose 100 mg/kg; how it was run: as §3
# Rattus norvegicus [14] = test: Antihyperlipidemic activity in Charles-Foster rat assessed as reversal of triton-induced increase in plasma phospholipid level at 150 mg/kg, po after 18 hrs relative to triton-treated control; assay type: functional; how it was run: as §1
# Rattus norvegicus [15] = test: Antihyperlipidemic activity in Charles-Foster rat assessed as reversal of triton-induced increase in VLDL level at 100 mg/kg, po after 18 hrs; assay type: functional, organism-based; set-up: dose 100 mg/kg; how it was run: as §3
# Rattus norvegicus [16] = test: Antihyperlipidemic activity in Charles-Foster rat assessed as reversal of triton-induced increase in plasma triglyceride level at 150 mg/kg, po after 18 hrs relative to triton-treated control; assay type: functional; how it was run: as §1
# Rattus norvegicus [17] = test: Antihyperlipidemic activity in Charles-Foster rat assessed as reversal of triton-induced increase in plasma total cholesterol level at 150 mg/kg, po after 18 hrs relative to triton-treated control; assay type: functional; how it was run: as §1
# Rattus norvegicus [18] = test: Antihyperlipidemic activity in Charles-Foster rat assessed as reversal of triton-induced increase in plasma total cholesterol level at 100 mg/kg, po after 18 hrs relative to triton-treated control; assay type: functional; how it was run: as §2
# Rattus norvegicus [19] = test: Antihyperlipidemic activity in Charles-Foster rat assessed as reversal of triton-induced increase in plasma triglyceride level at 100 mg/kg, po after 18 hrs relative to control; assay type: functional; how it was run: as §2
# Rattus norvegicus [20] = test: Antihyperlipidemic activity in Charles-Foster rat assessed as reversal of triton-induced increase in plasma triglyceride level at 50 mg/kg, po after 18 hrs relative to triton-treated control; assay type: functional; how it was run: as §1
# [21] = Antioxidant activity assessed as inhibition of hydroxyl radical generation at 200 ug/mL after 90 mins by spectrophotometric analysis relative to control; assay type: functional
# How it was run: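 Hydroxyl radicals were generated non-enzymically from deoxyribose (2.8 mM), FeSO4 (2 mM), sodium ascorbate (2.0 mM) and H2O2 (2.8 mM) in KH2PO4 buffer pH 7.4, 2.5 mL final, with or without agent at 200 µg/ml, for 90 min at 37 °C. MDA was read spectrophotometrically by the thiobarbituric acid method against reference samples and reagent blanks.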
# Rattus norvegicus [22] = test: Antihyperlipidemic activity in triton-induced Charles-Foster rat assessed as increase in plasma lecithin cholesterol acyltransferase activity at 100 mg/kg, po after 18 hrs by colorimetric assay; assay type: functional, organism-based; set-up: dose 100 mg/kg
# Rattus norvegicus [23] = test: Antihyperlipidemic activity in po dosed Charles-Foster rat assessed as reversal of triton-induced increase in plasma total cholesterol level after 18 hrs; assay type: functional, organism-based; how it was run: as §2
# Rattus norvegicus [24] = test: Antihyperlipidemic activity in Charles-Foster rat assessed as post heparin lipolytic activity at 100 mg/kg, po after 18 hrs by spectrophotometric analysis relative to triton-treated control; assay type: functional; how it was run: as §4
Structure (SMILES),inhibition [1] [%],Activity (Rattus norvegicus [2]) [%],Activity (Rattus norvegicus [3]) [mg/dL],Activity (Rattus norvegicus [4]) [%],Activity (Rattus norvegicus [6]),Activity (Rattus norvegicus [7]) [%],Activity (Rattus norvegicus [8]) [%],Activity (Rattus norvegicus [9]) [nmol/h/mL],inhibition [10] [%],Activity (Rattus norvegicus [12]) [mg/dL],Activity (Rattus norvegicus [13]),Activity (Rattus norvegicus [14]) [%],Activity (Rattus norvegicus [15]),Activity (Rattus norvegicus [16]) [%],Activity (Rattus norvegicus [17]) [%],Activity (Rattus norvegicus [18]) [%],Activity (Rattus norvegicus [19]) [mg/dL],Activity (Rattus norvegicus [20]) [%],Activity (Rattus norvegicus [22]),Activity (Rattus norvegicus [24]) [%],further results
CCc1cc(C(c2c[nH]c3ccc(OC)cc23)c2c[nH]c3ccc(OC)cc23)cc2cc(C(=O)c3ccc(OC)cc3)oc12,32,-22,132.63,-20,Active,-29,-28,15.58,31,146.88,Active,-29,Active,-30,-29,-28,155.59,-20,Active,18,Activity (Rattus norvegicus [5]): Dose-dependent effect; Activity (Rattus norvegicus [11]): Dose-dependent effect; inhibition [21]: 27%; Activity (Rattus norvegicus [23]): Dose-dependent effect
COc1ccc(C(=O)c2cc3cc(C(c4c[nH]c5ccc(OC)cc45)c4c[nH]c5ccc(OC)cc45)cc(C(C)(C)C)c3o2)cc1,,-20,139.99,-20,Active,-23,-23,15.45,,159.29,Active,-23,Active,-24,-27,-24,166.4,-21,Active,17,
CCCc1cc(C(c2c[nH]c3ccc(OC)cc23)c2c[nH]c3ccc(OC)cc23)cc2cc(C(=O)c3ccc(OC)cc3)oc12,,-17,139.99,-18,Active,-23,-23,15.32,,159.29,Active,-26,Active,-24,-24,-24,166.4,-16,Active,16,
Oc1ncnc2[nH]ncc12,,,,,,,,,51,,,,,,,,,,,,
COc1ccc(C(=O)c2cc3cc(C(c4c[nH]c5ccc(OC)cc45)c4c[nH]c5ccc(OC)cc45)cc(C)c3o2)cc1,31,-15,141.84,-17,Active,-23,-24,15.32,33,159.29,Active,-24,Active,-25,-25,-23,164.24,-16,Active,16,inhibition [21]: 30%

# Reference: ChEMBL document CHEMBL2424556, “Hybrid benzofuran-bisindole derivatives: new prototypes with promising anti-hyperlipidemic activities” (2013)
